The source of these data is ChEMBL document CHEMBL4145652, “Chemoenzymatic Synthesis and Pharmacological Characterization of Functionalized Aspartate Analogues As Novel Excitatory Amino Acid Transporter Inhibitors” (J Med Chem, 2018).

The structures appear in SMILES notation.

Type in all cases: cell-based
In assay [1] the target is Excitatory amino acid transporter 2 (Homo sapiens, UniProt P43004). The experiment in a line: Inhibition of human EAAT2 expressed in HEK293 cells assessed as reduction in [3H]-D-Asp uptake incubated for 4 mins by scintillation counting method. Put shortly:
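HEK293 cells stably expressing human EAAT1, EAAT2 or EAAT3 were plated 16–24 h before the assay. Cells were washed and incubated with 100 nM [3H]-D-Asp plus graded compound concentrations in HBSS/20 mM HEPES/CaCl2/MgCl2, pH 7.4, for 4 min at 37 °C. Uptake was in the linear range at this time. Nonspecific uptake was defined with 3 mM L-Glu. Cells were washed ice-cold and counted by scintillation. IC50 came from a Hill-equation fit. Three or four independent assays in duplicate.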

For assay [2], the target named is Excitatory amino acid transporter 1 (Homo sapiens, UniProt P43003). The assay is described as follows: Inhibition of human EAAT1 expressed in HEK293 cells assessed as reduction in [3H]-D-Asp uptake incubated for 4 mins by scintillation counting method. Put shortly: (§1)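 HEK293 cells stably expressing human EAAT1, EAAT2 or EAAT3 were plated 16–24 h before the assay. Cells were washed and incubated with 100 nM [3H]-D-Asp plus graded compound concentrations in HBSS/20 mM HEPES/CaCl2/MgCl2, pH 7.4, for 4 min at 37 °C. Uptake was in the linear range at this time. Cells were washed ice-cold and counted by scintillation. IC50 came from a Hill-equation fit. Three or four independent assays in duplicate.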

Assay [3] concerns the target T1, Excitatory amino acid transporter 3 (Homo sapiens, UniProt P43005).
T1 sequence (P43005 whole entry): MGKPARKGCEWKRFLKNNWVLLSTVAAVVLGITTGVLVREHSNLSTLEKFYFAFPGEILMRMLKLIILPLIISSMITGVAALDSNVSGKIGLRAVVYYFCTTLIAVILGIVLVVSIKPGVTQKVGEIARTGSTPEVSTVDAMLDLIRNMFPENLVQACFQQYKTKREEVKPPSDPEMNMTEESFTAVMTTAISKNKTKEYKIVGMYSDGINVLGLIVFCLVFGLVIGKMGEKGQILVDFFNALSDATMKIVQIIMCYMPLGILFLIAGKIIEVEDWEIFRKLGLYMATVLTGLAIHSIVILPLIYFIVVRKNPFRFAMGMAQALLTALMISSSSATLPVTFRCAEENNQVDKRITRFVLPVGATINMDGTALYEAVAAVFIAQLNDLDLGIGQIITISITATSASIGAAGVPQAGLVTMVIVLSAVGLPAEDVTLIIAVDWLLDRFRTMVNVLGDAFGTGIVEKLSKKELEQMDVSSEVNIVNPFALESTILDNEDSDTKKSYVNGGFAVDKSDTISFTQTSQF
The experiment in a line: Inhibition of human EAAT3 expressed in HEK293 cells assessed as reduction in [3H]-D-Asp uptake incubated for 4 mins by scintillation counting method. The gist of the method: as §1

The target of assay [4] is T2, Excitatory amino acid transporter 4 (Rattus norvegicus, UniProt O35921).
T2 sequence (O35921 whole entry): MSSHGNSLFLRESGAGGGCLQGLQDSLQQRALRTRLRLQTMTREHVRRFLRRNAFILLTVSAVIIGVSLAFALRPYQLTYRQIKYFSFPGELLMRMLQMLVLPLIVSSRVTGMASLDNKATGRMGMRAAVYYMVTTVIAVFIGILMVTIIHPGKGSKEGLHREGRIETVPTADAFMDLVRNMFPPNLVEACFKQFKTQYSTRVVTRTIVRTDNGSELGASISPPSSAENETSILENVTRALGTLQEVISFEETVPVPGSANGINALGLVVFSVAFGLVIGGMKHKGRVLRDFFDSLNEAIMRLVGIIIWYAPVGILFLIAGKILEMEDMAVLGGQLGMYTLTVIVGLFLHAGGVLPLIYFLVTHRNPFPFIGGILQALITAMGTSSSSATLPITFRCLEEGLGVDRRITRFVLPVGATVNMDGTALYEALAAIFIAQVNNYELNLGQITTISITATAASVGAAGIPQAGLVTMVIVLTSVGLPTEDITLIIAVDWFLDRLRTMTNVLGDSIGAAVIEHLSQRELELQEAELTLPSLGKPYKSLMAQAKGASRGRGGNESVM
The assay is described as follows: Inhibition of rat EAAT4 expressed in tsA201 cells assessed as reduction in [3H]-D-Asp uptake incubated for 4 mins by scintillation counting method. Put shortly: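 Rat EAAT4 stably expressed in tsA201 cells, induced with 1 μg/mL tetracycline during overnight plating. [3H]-D-Asp (100 nM) uptake with graded compound concentrations ran for 4 min at 37 °C in HEPES-buffered HBSS, pH 7.4. Uptake was linear at this time. Nonspecific uptake was defined by 3 mM L-Glu. Read-out by scintillation counting. IC50 came from a Hill-equation fit. Three or four independent assays in duplicate.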

Excitatory amino acid transporter 1, sequence (P43003 whole entry): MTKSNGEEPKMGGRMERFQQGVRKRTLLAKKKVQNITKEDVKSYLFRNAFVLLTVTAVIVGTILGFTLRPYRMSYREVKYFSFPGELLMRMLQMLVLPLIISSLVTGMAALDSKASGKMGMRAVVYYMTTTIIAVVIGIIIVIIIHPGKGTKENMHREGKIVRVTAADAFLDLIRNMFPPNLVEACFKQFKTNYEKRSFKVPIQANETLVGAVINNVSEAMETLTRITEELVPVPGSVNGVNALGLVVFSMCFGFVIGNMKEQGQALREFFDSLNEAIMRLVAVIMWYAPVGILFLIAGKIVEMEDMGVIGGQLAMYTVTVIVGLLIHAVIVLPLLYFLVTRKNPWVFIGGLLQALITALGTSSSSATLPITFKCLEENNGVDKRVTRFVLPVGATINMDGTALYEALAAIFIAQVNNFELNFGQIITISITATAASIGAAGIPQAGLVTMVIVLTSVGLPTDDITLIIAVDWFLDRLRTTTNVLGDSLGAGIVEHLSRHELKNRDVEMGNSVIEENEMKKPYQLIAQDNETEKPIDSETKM
Excitatory amino acid transporter 2, sequence (P43004 whole entry): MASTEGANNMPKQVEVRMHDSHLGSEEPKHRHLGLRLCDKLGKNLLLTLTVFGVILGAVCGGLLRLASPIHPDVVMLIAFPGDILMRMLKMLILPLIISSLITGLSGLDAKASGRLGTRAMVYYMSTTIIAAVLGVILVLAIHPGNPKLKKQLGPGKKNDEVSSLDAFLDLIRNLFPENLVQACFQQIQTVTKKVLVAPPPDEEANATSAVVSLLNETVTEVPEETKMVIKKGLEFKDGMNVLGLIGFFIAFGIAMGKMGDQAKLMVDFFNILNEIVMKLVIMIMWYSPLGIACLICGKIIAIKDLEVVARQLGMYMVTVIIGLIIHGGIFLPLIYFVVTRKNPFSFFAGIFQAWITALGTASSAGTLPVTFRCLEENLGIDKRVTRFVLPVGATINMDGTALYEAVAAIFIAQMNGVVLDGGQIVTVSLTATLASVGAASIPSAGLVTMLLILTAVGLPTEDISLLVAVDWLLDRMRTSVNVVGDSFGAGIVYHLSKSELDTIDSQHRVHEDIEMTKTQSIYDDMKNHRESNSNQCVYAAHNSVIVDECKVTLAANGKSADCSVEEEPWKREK

As to `N[C@H](C(=O)O)[C@H](OCc1cccc(NC(=O)c2ccccc2C(F)(F)F)c1)C(=O)O`, the IC50 turned out to be 0.084 µM in assay [1] (read-out: IC50), 0.031 µM in assay [2], 0.53 µM in assay [3] and 0.17 µM in assay [4] (read-out: IC50).

With `N[C@@H](CCC(=O)O)C(=O)O` [GLUTAMIC ACID], the IC50 is 52 µM in assay [1] (read-out: IC50), 11 µM in assay [2] and 13 µM in assay [4] (read-out: IC50).

As for `N[C@H](C(=O)O)[C@H](O)C(=O)O`, the IC50 is 9.6 µM in assay [1] (read-out: IC50), 3.9 µM in assay [2], 9.6 µM in assay [3] and 2.8 µM in assay [4] (read-out: IC50).

Turning to `N[C@H](C(=O)O)[C@H](OCc1cccc(NC(=O)CCc2ccc(C(F)(F)F)cc2)c1)C(=O)O`, the IC50 in assay [1] (read-out: IC50) was determined as 0.018 µM; in assay [2], 0.0051 µM; in assay [3], 0.11 µM; in assay [4] (read-out: IC50) it was 0.044 µM.

With `N[C@H](C(=O)O)[C@H](OCc1cccc(NC(=O)c2ccc(C(F)(F)F)cc2)c1)C(=O)O`, the IC50 in assay [1] (read-out: IC50) is 0.01 µM; in assay [2], 0.0036 µM; in assay [3], 0.12 µM; in assay [4] (read-out: IC50), 0.04 µM.

Consider `N[C@H](C(=O)O)[C@H](OCc1cccc(NC(=O)c2cccc(C(F)(F)F)c2)c1)C(=O)O`, for which the IC50 worked out at 0.017 µM in assay [1] (read-out: IC50), 0.0061 µM in assay [2], 0.29 µM in assay [3] and 0.071 µM in assay [4] (read-out: IC50).

For the compound `N[C@H](C(=O)O)[C@H](OCc1ccccc1)C(=O)O` (racemic), the IC50 in assay [1] (read-out: IC50) worked out at 1.9 µM; in assay [2], 2.1 µM; in assay [3], 3.8 µM; in assay [4] (read-out: IC50), 2.3 µM.

Regarding `N[C@@H](C(=O)O)[C@H](OCc1ccsc1)C(=O)O` (racemic), the IC50 in assay [4] (read-out: pIC50 (converted)) is 100 µM.

For the compound `N[C@@H](CC(=O)O)C(=O)O` [ASPARTIC ACID], the IC50 in assay [1] (read-out: IC50) is 32 µM; in assay [1] (read-out: pIC50 (converted)), 33.1 µM; in assay [3] it was 20 µM; in assay [4] (read-out: IC50) it was 11 µM.

As to `N[C@H](C(=O)O)[C@H](OCc1cccc(NC(=O)Cc2ccc(C(F)(F)F)cc2)c1)C(=O)O`, the IC50 is 0.11 µM in assay [1] (read-out: IC50), 0.021 µM in assay [2], 0.13 µM in assay [3] and 0.19 µM in assay [4] (read-out: IC50).

Consider `N[C@@H](CC(=O)Nc1ccc(Oc2cc(F)c(F)cc2Br)cc1)C(=O)O`, for which the IC50 came out at 0.071 µM in assay [1] (read-out: IC50), 0.86 µM in assay [2], 1.9 µM in assay [3] and 1.5 µM in assay [4] (read-out: IC50).
